Active and inactive are the calls of the source. The rule behind the calls is not given here.
Experiments:
HCT-116 [1] = test: Induction of cell cycle arrest in human HCT116 cells assessed as accumulation at sub-G1 phase at 15 uM after 48 hrs by propidium iodide staining-based flow cytometric analysis in presence of RNase A (reference value: 6.5%); type: functional
HCT-116 [2] = test: Induction of cell cycle arrest in human HCT116 cells assessed as accumulation at sub-G1 phase at 30 uM after 48 hrs by propidium iodide staining-based flow cytometric analysis in presence of RNase A (reference value: 6.5%); type: functional
HCT-116 [3] = test: Induction of apoptosis in human HCT116 cells assessed as late apoptotic cells at 15 uM after 48 hrs by annexin V-FITC/propidium iodide staining-based flow cytometric analysis (reference value: 5.2%); type: functional
HCT-116 [4] = test: Induction of reactive oxygen species in human HCT116 cells at 15 uM after 48 hrs by DCFH-DA staining-based flow cytometric analysis (reference value: 5.1%); type: functional
In short: (§1)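 HCT116 cells seeded overnight, then exposed to test compounds, alone or with NAC, for 48 h in complete medium. Loaded with 20 μM DCFH-DA for 30 min; intracellular ROS in 20 000 cells per group read by flow cytometry as histograms.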

HCT-116 [5] = test: Induction of apoptosis in human HCT116 cells assessed as dead cells at 30 uM after 48 hrs by annexin V-FITC/propidium iodide staining-based flow cytometric analysis (reference value: 4.2%); type: functional
HCT-116 [6] = test: Induction of apoptosis in human HCT116 cells assessed as late apoptotic cells at 30 uM after 48 hrs by annexin V-FITC/propidium iodide staining-based flow cytometric analysis (reference value: 7.2%); type: functional
HCT-116 [7] = test: Induction of apoptosis in human HCT116 cells assessed as cleaved caspase 3 level at 30 uM up to 24 hrs by Western blot analysis; type: functional, cell-based
HCT-116 [8] = test: Induction of cell cycle arrest in human HCT116 cells assessed as accumulation at G0/G1 phase at 30 uM after 24 hrs by propidium iodide staining-based flow cytometric analysis in presence of RNase A (reference value: 64.6%); type: functional
[9] = Downregulation of cyclin A expression in human HCT116 cells at 7.5 to 30 uM after 24 hrs by Western blot analysis; type: functional, cell-based; details: HCT-116
In short: (§2)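 HCT116 cells exposed 24 h in complete medium; lysed in RIPA buffer (pH 8.0), protein by BCA, equal loads run on 8–13% SDS-PAGE, PVDF transfer, blocked in 5% BSA/TBST, primary antibodies overnight at 4 °C, HRP secondaries 2 h RT, ECL detection; β-actin as loading control.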

[10] = Antiproliferative activity against human HCT116 cells assessed as cell viability after 24 hrs by SRB assay; type: functional, cell-based; details: HCT-116, 24 h
In short: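 HCT116 cells in 96-well plates exposed 24, 48 or 72 h; TCA fixation, 0.4% SRB staining, dye solubilised in 10 mM Tris pH 10.0, absorbance at 515 nm; viability relative to solvent-treated control.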

[11] = Upregulation of phosphorylated H2A.X expression at Ser139 in human HCT116 cells at 7.5 to 30 uM after 24 hrs by Western blot analysis; type: functional, cell-based; details: HCT-116
[12] = Upregulation of ATM expression in human HCT116 cells at 1 hr by Western blot analysis; type: functional, cell-based; details: HCT-116
[13] = Upregulation of p53 expression in human HCT116 cells at 7.5 to 30 uM after 24 hrs by Western blot analysis; type: functional, cell-based; details: HCT-116
HCT-116 [14] = test: Increase in p27 expression in human HCT116 cells after 24 hrs by western blot analysis; type: functional, cell-based; in short: as §2
[15] = Decrease in Skp2 expression in human HCT116 cells at 7.5 to 30 uM after 24 hrs by western blot analysis; type: functional, cell-based; details: HCT-116; in short: as §2
[16] = Decrease in SCF E3 expression in human HCT116 cells at 7.5 to 30 uM after 24 hrs by western blot analysis; type: functional, cell-based; details: HCT-116; in short: as §2
[17] = molecular target: S-phase kinase-associated protein 1/2 (Homo sapiens) (UniProt Q13309+P63208); test: Inhibition of Skp2/Skp1 protein interaction in human HCT116 cells after 24 hrs by immunoprecipitation assay; type: cell-based; details: HCT-116
S-phase kinase-associated protein 1/2 (Homo sapiens), sequence (P63208 whole entry, looked up): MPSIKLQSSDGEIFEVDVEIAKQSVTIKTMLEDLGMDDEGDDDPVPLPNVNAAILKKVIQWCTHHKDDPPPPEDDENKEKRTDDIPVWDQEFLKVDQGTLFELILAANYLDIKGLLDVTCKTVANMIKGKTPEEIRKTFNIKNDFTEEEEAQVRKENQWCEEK
S-phase kinase-associated protein 1/2 (Homo sapiens), sequence (Q13309 whole entry, looked up): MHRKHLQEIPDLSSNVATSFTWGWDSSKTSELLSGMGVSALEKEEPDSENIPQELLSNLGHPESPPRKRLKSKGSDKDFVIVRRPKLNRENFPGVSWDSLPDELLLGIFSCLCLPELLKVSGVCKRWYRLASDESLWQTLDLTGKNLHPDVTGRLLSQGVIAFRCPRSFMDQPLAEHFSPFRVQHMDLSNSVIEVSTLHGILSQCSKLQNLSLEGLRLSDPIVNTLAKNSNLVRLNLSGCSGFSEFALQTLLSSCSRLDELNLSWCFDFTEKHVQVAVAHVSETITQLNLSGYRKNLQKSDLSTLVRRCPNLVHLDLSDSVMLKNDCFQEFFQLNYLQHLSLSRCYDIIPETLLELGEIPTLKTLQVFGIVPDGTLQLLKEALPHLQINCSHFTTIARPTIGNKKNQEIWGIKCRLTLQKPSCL
In short: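 Protein measured by Bradford. Equal protein incubated with Protein G sepharose and the capture antibody (anti-p53, anti-Cul-1 or anti-Skp2) overnight at 4 °C. Bead eluates boiled in Laemmli/2-mercaptoethanol and analysed by Western blot.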

HCT-116 [18] = test: Induction of cell cycle arrest in human HCT116 cells assessed as accumulation at sub-G1 phase at 7.5 uM after 48 hrs by propidium iodide staining-based flow cytometric analysis in presence of RNase A (reference value: 6.5%); type: functional
SW480 = test: Antiproliferative activity against human SW480 cells after 24 to 72 hrs by SRB assay; type: functional, cell-based
In short: (§3)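 Cells grown in 96-well plates (RPMI 1640; MRC-5 in MEM, 10% FBS, antibiotics) with compound […]; fixed in 10% TCA 30 min at 4 °C, stained 0.4% SRB in 1% acetic acid 1 h, dye dissolved in 10 mM Tris pH 10.0, A515 read; viability as % of solvent control, IC50 by nonlinear regression; mean of three independent experiments.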

Mus musculus [19] = test: Upregulation of p21 in human HCT116 cells xenografted in nude mouse at 5 to 10 mg/kg, ip administered 3 times per week measured on day 41 by Western blot analysis; type: functional, organism-based; details: HCT-116
In short: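 HCT116 xenografts in nude mice dosed ip at 5 or 10 mg/kg three times weekly to day 41. Portions of the excised frozen tumors were thawed on ice, homogenized in complete lysis buffer, protein quantified by Bradford, and p21, p27 and Skp2 assessed by Western blot with β-actin as internal control.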

Mus musculus [20] = test: Downregulation of Skp2 in human HCT116 cells xenografted in nude mouse at 5 to 10 mg/kg, ip administered 3 times per week measured on day 41 by Western blot analysis; type: functional, organism-based; details: HCT-116
In short: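 Excised frozen xenograft tumours homogenised in lysis buffer; protein by Bradford assay, then Western blotting for Skp2 with β-actin as control.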

Mus musculus [21] = test: Downregulation of Skp2 in human HCT116 cells xenografted in nude mouse at 5 to 10 mg/kg, ip administered 3 times per week measured on day 41 by […]; type: functional, organism-based; details: HCT-116
In short: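 Formalin-fixed, paraffin-embedded xenograft sections (mice dosed ip three times weekly) probed with antibodies, detected by LSAB/HRP, counterstained with H&E, imaged by inverted phase-contrast microscopy.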

HCT-116 [22] = test: Induction of reactive oxygen species in human HCT116 cells after 48 hrs by DCFH-DA staining-based flow cytometric analysis; type: functional, cell-based; in short: as §1
[23] = Antiproliferative activity against human HCT15 cells after 24 to 72 hrs by SRB assay; type: functional, cell-based; details: HCT-15; in short: as §3
HCT-116 [24] = test: Antiproliferative activity against human HCT116 cells after 5 to 40 uM by SRB assay; type: functional, cell-based; details: TDE = time-dependent effect
HCT-116 [25] = test: Induction of morphological change in human HCT116 cells assessed as loss of contact with adjacent cells at 30 uM after 24 to 48 hrs by phase contrast microscopic analysis; type: functional, cell-based
In short: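 HCT116 cells incubated with compound for 24 h, then viewed and photographed under phase-contrast microscopy; also examined at 48 h.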

HCT-116 [26] = test: Induction of cell cycle arrest in human HCT116 cells assessed as accumulation at G0/G1 phase at 15 uM after 24 hrs by propidium iodide staining-based flow cytometric analysis in presence of RNase A (reference value: 64.6%); type: functional

O=C/C=C/c1ccc2c(c1)O[C@@H](CO)[C@H](c1ccc(O)c(O)c1)O2 [AMERICANIN A]
Activity (HCT-116 [1]): 37.9% | Activity (HCT-116 [2]): 52% | Activity (HCT-116 [3]): 11.1% | Activity (HCT-116 [4]): 7.9% | Activity (HCT-116 [5]): 5.1% | Activity (HCT-116 [6]): 36.5% | Activity (HCT-116 [7]): Active | Activity (HCT-116 [8]): 39% | Activity [9]: Active | IC50 [10]: 24.1 µM | Activity [11]: Active | Activity [12]: Dose-dependent effect | Activity [13]: Active | Activity (HCT-116 [14]): Dose-dependent effect | Activity [15]: Active | Activity [16]: Active | inhibition [17]: inactive | Activity (HCT-116 [18]): 7.6% | IC50 (SW480): 27.4 µM | Activity (Mus musculus [19]): Active | Activity (Mus musculus [20]): Active | Activity (Mus musculus [21]): Active | Activity (HCT-116 [22]): Dose-dependent effect | IC50 [23]: 12.5 µM | Activity (HCT-116 [24]): tde | Activity (HCT-116 [25]): Active | Activity (HCT-116 [26]): 47.5%
